In assay [1] the test system is NCI-H1299. Put plainly: Cytotoxicity in human NCI-H1299 cells assessed as reduction in cell viability incubated for 48 hrs by resazurin dye based assay. Format: functional. The settings on record: for IC50: NCI-H1299, 48 h. In short, it runs like this:
(§1)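 Cells seeded at 2000/well, 24 h later exposed to serial dilutions (0.1% DMSO vehicle) in complete medium for 48 h; resazurin (2 mg/mL stock) then added for 16 h; fluorescence at 544 nm excitation/595 nm emission, proportional to living cells. Triplicate wells, repeated twice; IC50 from concentration-response.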
(Alamar Blue is a resazurin reagent that responds to reducing activity.)

Assay [2] concerns A549. The assay is described as follows: Cytotoxicity in human A549 cells assessed as reduction in cell viability incubated for 48 hrs by resazurin dye based assay. The settings on record: for IC50: A549, 48 h. The assay is classed as functional. The method in brief: as §1
Assay [3] has as its system HT-29. The assay is described as follows: Cytotoxicity in human HT-29 cells assessed as reduction in cell viability incubated for 48 hrs by resazurin dye based assay. Format: functional. The settings on record: for IC50: HT-29, 48 h. The method in brief:
as §1

Assay [4] deals with HCT-116. The assay is described as follows: Induction of apoptosis in human HCT-116 cells assessed as increase in early apoptosis level at 40 uM incubated for 24 hrs by annexin-V/propidium iodide staining based flow cytometry relative to control. Format: functional, cell-based. In short, it runs like this:
(§2)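 HCT116 cells were seeded at 6 × 10^4 cells/well and treated 24 h later in medium containing 0.1% DMSO, with DMSO alone as the control. Floating and trypsinized adherent cells were pooled and washed in binding buffer. They were stained with Annexin V/PI for 15 min at room temperature and read by flow cytometry. Early apoptotic cells were FITC+/PI−; late apoptotic cells were FITC+/PI+.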
(In flow cytometry, cells or beads pass a laser one at a time.)

Assay [5] deals with HCT-116. Put plainly: Induction of cell cycle arrest in human HCT-116 cells assessed as increase in G2/M cell population level at 20 uM incubated for 24 hrs by propidium iodide /RNase staining based flow cytometry relative to control. The assay is classed as functional. In short, it runs like this:
(§3)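 HCT116 cells (6 × 10^4/well, six-well plates) treated after 24 h for 24 h (12.5 or 15 μM for one conjugate, 20 μM for others; 0.1% DMSO vehicle); floating and trypsinized cells fixed in 70% ethanol at 4 °C overnight, stained with PI/RNase 15 min at room temperature, DNA content by flow cytometry; phase distribution versus control.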

Assay [6] has as its system HCT-116. The assay is described as follows: Induction of apoptosis in human HCT-116 cells assessed as increase in late apoptosis level at 40 uM incubated for 48 hrs by annexin-V/propidium iodide staining based flow cytometry relative to control.
For assay [7], the system named is HCT-116. Put plainly: Cytotoxicity in human HCT-116 cells assessed as reduction in cell viability incubated for 48 hrs by resazurin dye based assay. The settings on record: for IC50: HCT-116, 48 h. The assay is classed as functional. In short, it runs like this:
as §1

Assay [8] in a line: Induction of GAG priming in CHO pgsA-745 cells assessed as increase in non-sulfated delta-UA-GalNAc level in from the cell culture media at 10 uM incubated for 48 hrs by LC-MS analysis relative to control. The settings on record: Cricetulus griseus.
The nature of assay [9]: Induction of GAG biosynthesis in CHO pgsA-745 cells assessed as increase in GlcN level at 10 uM incubated for 48 hrs by immunostaining based confocal microscopic analysis relative to control. Format: functional, Cricetulus griseus.
Assay [10] in a line: Induction of GAG priming in CHO pgsA-745 cells assessed as increase in delta-UA-GalNAc6S level in from the cell culture media at 10 uM incubated for 24 hrs by LC-MS analysis relative to control. The assay is classed as functional. The settings on record: Cricetulus griseus, time 48 hrs, in the assay text read “incubated for 48 hrs” for “incubated for 24 hrs”. In short, it runs like this: (§4)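 Disaccharide LC-MS: CHO pgsA-745 cells treated at 10 μM in 0.1% DMSO, GAGs purified from cells or medium, digested with 1 mU chondroitinase ABC (5 mM NH4Ac pH 7.0, 37 °C, 24 h); treated samples PMP-labelled, DMSO controls D5-PMP-labelled, mixed at equal cellular protein (1 mg), co-injected on C18 capillary LC, negative-ion MS; paired ion intensities compared.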

Assay [11] is described as follows: Induction of GAG priming in CHO pgsA-745 cells assessed as increase in delta-UA-GalNAc4S level in from the cell culture media at 10 uM incubated for 24 hrs by LC-MS analysis relative to control. Format: functional. The settings on record: Cricetulus griseus, time 48 hrs, in the assay text read “48 hrs” for “24 hrs”. The method in brief: as §4
Assay [12] relates to CHO. The assay is described as follows: Induction of GAG priming in CHO pgsA-745 cells assessed as increase in specific CS staining […] at 10 uM incubated for 24 hrs by immunostaining based flow cytometry. The settings on record: Cricetulus griseus. The assay is classed as functional, cell-based. The method in brief: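 CHO pgsA-745 cells treated 10 μM with 0.1% DMSO 24 h at 37 °C, trypsinized, fixed in 4% formaldehyde, digested with 1 mU chondroitinase ABC 20 min at 37 °C, stained overnight at 4 °C with mAb 2B6 then Alexa Fluor 488 anti-mouse secondary; fluorescence intensity read by flow cytometry.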

In assay [13] the test system is HCT-116. Put plainly: Induction of cell cycle arrest in human HCT-116 cells assessed as G2/M cell population level at 15 uM incubated for 24 hrs by propidium iodide /RNase staining based flow cytometry. Format: functional. In short, it runs like this: as §3
The nature of assay [14]: Induction of GAG priming in CHO pgsA-745 cells assessed as change in UA-GalNAc relative intensity level at 10 uM incubated for 24 hrs by LC-MS analysis (reference value: 44.74). Format: functional, Cricetulus griseus. The method in brief: as §4
Assay [15] has as its system CHO. The assay is described as follows: Induction of GAG priming in CHO pgsA-745 cells assessed as increase in FGF7/GAGs/FGFR2B ternary complex formation at 10 uM incubated for 24 hrs by confocal microscopy. The settings on record: Cricetulus griseus. The assay is classed as functional, cell-based. In short, it runs like this: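 Ternary complex assay: CHO pgsA-745 cells on coverslips treated 10 μM with 0.1% DMSO for 24 h at 37 °C, fixed in 4% formaldehyde 15 min, then incubated sequentially with FGFR2B-Fc, FGF7 and Protein A-Alexa Fluor 647; bound receptor imaged by confocal microscopy at 665 nm […].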

Assay [16] concerns HCT-116. The assay is described as follows: Induction of cell cycle arrest in human HCT-116 cells assessed as G2/M cell population level at 12.5 uM incubated for 24 hrs by propidium iodide /RNase staining based flow cytometry. The assay is classed as functional. In short, it runs like this:
as §3

Assay [17] concerns HCT-116. The assay is described as follows: Induction of cell cycle arrest in human HCT-116 cells assessed as increase in G2/M cell population level at 12.5 uM incubated for 24 hrs by propidium iodide /RNase staining based flow cytometry relative to control. The assay is classed as functional. In short, it runs like this: as §3
Assay [18] has as its system HCT-116. The assay is described as follows: Induction of apoptosis in human HCT-116 cells assessed as increase in late apoptosis level at 7.5 uM […] by annexin-V/propidium iodide staining based flow cytometry relative to control. The assay is classed as functional, cell-based.
The subject of assay [19] is HCT-116. Put plainly: Induction of apoptosis in human HCT-116 cells assessed as increase in early apoptosis level at 7.5 uM […] by annexin-V/propidium iodide staining based flow cytometry relative to control. Format: functional.
Assay [20] concerns HCT-116. The assay is described as follows: Induction of apoptosis in human HCT-116 cells assessed as early apoptosis level at 12.5 uM […] by annexin-V/propidium iodide staining based flow cytometry relative to control. Format: functional.
The subject of assay [21] is CHO. Put plainly: Induction of GAG biosynthesis in CHO pgsA-745 cells assessed as increase in GalN level in culture media at 10 uM incubated for 48 hrs by immunostaining based confocal microscopic analysis relative to control. Format: functional, cell-based. The settings on record: Cricetulus griseus.
A short description of assay [22]: Induction of GAG biosynthesis in CHO pgsA-745 cells assessed as increase in GalN level at 10 uM incubated for 48 hrs by immunostaining based confocal microscopic analysis relative to control. The assay is classed as functional, Cricetulus griseus.
Assay [23] is described as follows: Induction of GAG priming in CHO pgsA-745 cells assessed as change in UA-GalNAc6S relative intensity level at 10 uM incubated for 24 hrs by LC-MS analysis (reference value: 29.19). Format: functional. The settings on record: Cricetulus griseus, time 48 hrs, in the assay text read “incubated for 48 hrs” for “incubated for 24 hrs”. The method in brief:
as §4

A short description of assay [24]: Induction of GAG priming in CHO pgsA-745 cells assessed as change in UA-GalNAc4S relative intensity level at 10 uM incubated for 24 hrs by LC-MS analysis (reference value: 2.9). Format: functional. The settings on record: Cricetulus griseus, time 48 hrs, in the assay text read “incubated for 48 hrs” for “incubated for 24 hrs”. In short, it runs like this:
as §4

Assay [25] relates to HCT-116. The assay is described as follows: Induction of apoptosis in human HCT-116 cells assessed as late apoptosis level at 12.5 uM […] by annexin-V/propidium iodide staining based flow cytometry relative to control. The assay is classed as functional.
The subject of assay [26] is CHO. Put plainly: Induction of GAG biosynthesis in CHO pgsA-745 cells assessed as increase in GlcN level in culture media at 10 uM incubated for 48 hrs by immunostaining based confocal microscopic analysis relative to control. The assay is classed as functional, cell-based. The settings on record: Cricetulus griseus.
In assay [27] the test system is HCT-116. The assay is described as follows: Induction of apoptosis in human HCT-116 cells assessed as increase in late apoptosis level at 40 uM incubated for 24 hrs by annexin-V/propidium iodide staining based flow cytometry relative to control. Format: functional, cell-based. The method in brief:
as §2

Assay [28] has as its system HCT-116. The assay is described as follows: Induction of cell cycle arrest at S phase in human HCT-116 cells at 40 uM incubated for 24 hrs by propidium iodide /RNase staining based flow cytometry. Format: functional. In short, it runs like this: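 HCT116 cells (6 × 10^4/well) were seeded, then exposed 24 h later in complete medium, with 0.1% DMSO as the control. After 24 h, medium cells and trypsinized adherent cells were combined. Pellets were fixed in 70% ethanol at 4 °C overnight and stained with PI/RNase buffer for 15 min at room temperature. Phase distribution (G0/G1, S, G2/M) was measured by flow cytometry.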

Calls of active or inactive are those of the source. No cut-off for these calls is given here.

With `CC(=O)OC[C@H]1O[C@@H](n2[se]c3ccccc3c2=O)[C@H](OC(C)=O)[C@@H](OC(C)=O)[C@@H]1OC(C)=O`, the IC50 came to 19 µM in [1], 20.4 µM in assay [2], 11.9 µM in assay [3] and 18 µM in assay [7]. Moreover, the outcome in assay [4], in [5] and in assay [6] was Active.
In the case of `CC(=O)O[C@@H]1[C@@H](OC(C)=O)[C@H](OC(C)=O)CO[C@H]1n1[se]c2ccccc2c1=O`, the “fold change (FC)” value in assay [8] worked out at 2.24; in assay [9], 12.2; in [10] it was 3.4; in [11] it was 34.5; in assay [14], 100; in [17], 1.3. Besides, the “fold change (FC)” value in [19] came to 27.7; in [22], 27.6; in assay [23], 100; in assay [24], 100. For the same compound, the Activity result is “Dose-dependent effect” in assay [1]; 51.9% in assay [13]; “Dose-dependent effect” in assay [2]; 45.2% in assay [16]; “Dose-dependent effect” in assay [3]; 10.97% in assay [20]. Besides, the Activity result was “Dose-dependent effect” in assay [7] and 13.18% in [25]. Moreover, the half-inhibitory concentration (IC50) in assay [1] was 7 µM; in [2] it was 7 µM; in assay [3] it was 7.3 µM; in assay [7] it was 6.4 µM. Besides, the outcome in [12], in assay [15] and in assay [18] was Active. The outcome in assay [21] and in assay [26] was inactive.
For `O=c1c2ccccc2[se]n1-c1ccccc1` [EBSELEN], the IC50 in assay [1] was 27.7 µM; in assay [2] it was 16.8 µM; in [3] it was 50.4 µM; in assay [7], 50 µM. Besides, the result in assay [27], in assay [4] and in assay [28] was Active.

In general, IC50 refers to the point on the concentration scale where inhibition reaches its midpoint.

The record behind these values is ChEMBL document CHEMBL4715820, “Aglycone Ebselen and β-d-Xyloside Primed Glycosaminoglycans Co-contribute to Ebselen β-d-Xyloside-Induced Cytotoxicity” (J Med Chem, 2018).
